# Source: PubChem (several laboratories)
# Sampled rows, rich in hits. Any-hit rate of the full collection: about 3%.
# Exocytosis inh: blocks lytic granule exocytosis | TALL-104 LAMP-1 surface exposure, flow cytometry; cells stimulated with thapsigargin and PMA | hit rate 0.66% among 360,000 | inhibition, % at 10 µM;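 active = inhibition above about 55%, limit read from the data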
# iPSC survival up: enhancers of human iPSC single-cell survival | hit rate 0.044% among 360,000 | AID 602274 | hiPSC single-cell survival, ATPlite luminescence; 100% = ROCK inhibitor wells, 0% = DMSO | survival enhancement, % at 20 µM; in the data active = survival enhancement above about 18%;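 also: cells exposed to compounds for 16 hours before the ATP read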
# MIN6 prolif: inducers of beta-cell replication in MIN6 cells; MIN6 cells proliferation, ATPlite luminescence, 48 h; cells starved in 0.2% serum; 100% = growth in 10% serum; proliferation, % at 10 µM; hit rate 0.29% among 330,000;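 active = compounds whose signal lies at least 3.5 SD above the mean of all wells on their plate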;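 also: 0% = DMSO-treated cells in low-serum medium and 100% = 10% serum control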
# MPTP block: blocks calcium-induced mitochondrial swelling; isolated mouse mitochondria, Ca2+ swelling absorbance, 30 min; inhibition, % at 10 µM; hit rate 1.4% among 360,000;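 active = inhibition of 50% or more, scaled per plate between neutral and stimulator controls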;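 also: 0% = DMSO wells given calcium and 100% = 1 mM EGTA wells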
# UBC13 inh: human UBC13 polyubiquitination inhibition; hit rate 0.47% among 330,000; P61088; inhibition, % at 20 µM; UBC13 polyubiquitin chain formation, TR-FRET; in the data active = inhibition above about 45%, passing the limit was not always enough
# Target sequence (P61088 whole entry, looked up): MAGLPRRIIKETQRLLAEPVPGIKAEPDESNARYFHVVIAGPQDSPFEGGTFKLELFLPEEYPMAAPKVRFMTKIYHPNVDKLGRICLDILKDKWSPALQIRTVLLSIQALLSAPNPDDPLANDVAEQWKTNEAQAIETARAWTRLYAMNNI
# Apaf1 inhib: human Apaf-1 inhibition. inhibition, % at 20 µM. O14727. hit rate 0.71% among 330,000. AID 489030. reconstituted apoptosome caspase-3 activity, DEVD-Rh110 fluorescence; active = inhibition of at least 40% at 20 µM;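 also: plate controls were DMSO wells for no effect and DEVD-CHO caspase inhibitor wells for full effect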
#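 Assay system – apoptosome proteins · Medium – Hepes buffer, pH 7.5 · Also added – cytochrome c with DEVD-Rh110 · Timing – 30 min compound preincubation, 50 min activation, room temperature · Detection – Rh110 fluorescence, excitation 480 nm, emission 540 nm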
# Casp3 UBC13 ctr: inhibits human caspase-3 in UBC13 counter-screen | shares compounds with UBC13 inh | Recombinant caspase-3, Caspase-Glo 3/7 luminescence, 60 min | inhibition, % at 20 µM | hit rate 4% among 1,400;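 active = mean inhibition across replicates above about 26%, limit read from the data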;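 also: plate controls were DMSO with caspase-3 for no effect and DMSO wells lacking enzyme for full effect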
# Target sequence (P42574 whole entry, looked up): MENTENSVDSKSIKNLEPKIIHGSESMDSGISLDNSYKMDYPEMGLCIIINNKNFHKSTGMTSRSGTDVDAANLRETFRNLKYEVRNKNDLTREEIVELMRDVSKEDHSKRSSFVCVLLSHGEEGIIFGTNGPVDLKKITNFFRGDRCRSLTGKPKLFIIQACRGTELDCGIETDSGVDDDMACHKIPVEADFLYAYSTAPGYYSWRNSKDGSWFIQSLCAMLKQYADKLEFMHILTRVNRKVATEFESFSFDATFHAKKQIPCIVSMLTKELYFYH
# UBC13 conf: confirmation of human UBC13 polyubiquitin inhibitors; AID 488859; UBC13 polyubiquitination, TR-FRET, biochemical; hit rate 68% among 1,400; shares compounds with UBC13 inh; inhibition, % at 10 µM; in the data active = inhibition above about 45%
# Apaf-1 inh conf2: Apaf-1 inhibition, single-dose confirmed; shares compounds with Apaf1 inhib; reconstituted apoptosome, caspase-3 DEVD-Rh110 fluorescence; inhibition, % at 20 µM; hit rate 25% among 1,800; AID 504614;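 active = mean inhibition of at least 40% at 20 µM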;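 also: plate controls were DMSO wells for no effect and DEVD-CHO caspase inhibitor control wells for full effect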
# Rh110 interf inh: interferes with Rh110 fluorescence, flagging false Apaf-1 inhibitors. shares compounds with Apaf1 inhib. Rh110 fluorescence interference, quenched caspase reaction. activation (fluorescence interference), % at 20 µM. 1,800 tested, under 10 active;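 active = signal rise of 40% or more at 20 µM, treated as a fluorescence artifact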
# Fluor interf inh: Apaf-1 inhibitor counter-screen fluorescence artifact; fluorescence interference counterscreen, Apaf-1 assay format; AID 588538; shares compounds with Apaf1 inhib; IC50, µM; 460 tested, under 10 active; call rule not given here
# Granule exo CP1: lytic granule exocytosis inhibition; shares compounds with Exocytosis inh; TALL-104 cells, LAMP-1 externalization, flow cytometry; stimulated with PMA plus thapsigargin; inhibition, % at 10 µM; hit rate 11% among 1,500; AID 651954; in the data active = inhibition above about 60%;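 also: 0% = stimulated vehicle wells and 100% = unstimulated wells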
# * hit, by the source's call; . = no result shown.
SMILES,Exocytosis inh,iPSC survival up,MIN6 prolif,MPTP block,UBC13 inh,Apaf1 inhib,Apaf-1 inh conf2,Rh110 interf inh,others
FC(F)(F)c1ccc(-c2cccc3c2C2CC3CCN2Cc2ccc3c(c2)OCO3)cc1 (configuration not stated),0,-1,.,1,.,.,.,.,
O=[N+]([O-])c1ccc(NC(=S)NCc2ccncc2)cc1,2,1,-2,28,-1,7,.,.,
CCC(C)(C)c1ccc(OCCCC[n+]2cccc(C)c2C)c(C(C)(C)CC)c1,25,-1,-3,41,82*,69*,54*,19,Casp3 UBC13 ctr=-3;UBC13 conf=100*;Fluor interf inh=>100
CN1CCN(S(=O)(=O)c2cccc(C(=O)Nc3cc(C(F)(F)F)ccc3N3CCCCC3)c2)CC1,16,0,-6,2,17,40*,23,8,
CCC1(c2ccccc2)NC(=O)N(CC(=O)Nc2cc(Cl)ccc2N2CCN(C)CC2)C1=O (configuration not stated),5,0,-2,-1,87*,58*,37,4,Casp3 UBC13 ctr=2;UBC13 conf=66*
COc1ccccc1OCCNC(=O)c1cccc(S(=O)(=O)N2CCN(Cc3ccccc3)CC2)c1,26,0,-2,0,70*,67*,49*,4,Casp3 UBC13 ctr=-3;UBC13 conf=56*;Fluor interf inh=>100
Cc1cc2nn(-c3cccc4ccccc34)nc2cc1N,1,0,-1,0,6,28,.,.,
C[C@H]1CN([C@@H](C)CO)C(=O)c2cccc(NC(=O)c3cnccn3)c2O[C@@H]1CN(C)S(=O)(=O)c1ccc(F)cc1,-5,-1,1,0,-1,10,.,.,
COc1cc(-c2ccc(Nc3ccccc3C(=O)O)c(OC)c2)ccc1Nc1ccccc1C(=O)O,20,0,-3,2,-3,48*,49*,0,Fluor interf inh=>100
CCCC(=O)NC1CCCc2c1cnn2-c1ccc(C)c(C)c1 (configuration not stated),4,1,-1,0,6,-3,.,.,
C#CCOCCOCCOCCNc1nc(N2CCN(C(=O)[C@H]([C@@H](C)CC)n3cc([C@@H](N)Cc4ccc(O)cc4)nn3)CC2)nc(N2CCN(C(=O)[C@H](Cc3cc4ccccc4[nH]3)n3cc([C@@H](N)CC(C)C)nn3)CC2)n1,-6,-2,-3,-7,87*,63*,30,-3,Casp3 UBC13 ctr=-4;UBC13 conf=61*
c1ccc(C[C@H]2CN=C(Nc3ccccc3)N2CCCC2CCCCC2)cc1,0,-3,-4,4,48*,47*,1,3,Casp3 UBC13 ctr=-1;UBC13 conf=26
CCCN1CCN(CCCNC(=O)c2cc3c(s2)-c2c(C)cccc2OC3)CC1,65*,-1,-8,0,49*,18,.,.,Casp3 UBC13 ctr=-1;UBC13 conf=57*;Granule exo CP1=-1
O=C(Nc1ccccc1F)c1csc(COCCO)n1,-15,0,.,1,.,.,.,.,
CC[C@@H](C)[C@@H]1CN([C@@H](CN2CCC[C@H]2CN2C(N)=NC[C@H]2CC(C)C)C(C)C)C(=N)N1CCc1ccc(Cl)c(Cl)c1,0,-1,-4,-4,73*,63*,23,14,Casp3 UBC13 ctr=3;UBC13 conf=86*
C#CCOCCOCCOCCNc1nc(N2CCN(C(=O)Cn3cc(CCCCN)nn3)CC2)nc(N2CCN(C(=O)Cn3cc(CC(C)O)nn3)CC2)n1 (configuration not stated),38,2,-2,0,8,5,.,.,
CCC(=O)c1ccc(OCC(=O)OCC(=O)NC2CCCCCCC2)cc1,10,0,2,0,-7,9,.,.,
Cc1cc(C)nc(/N=c2/ssnc2Cl)c1,82*,-1,-4,-1,-30,71*,82*,1,Fluor interf inh=>100
COc1ccccc1C1Nc2cccc3cccc(c23)N1,31,-2,-6,3,-10,51*,31,7,
Cc1ccc(OCC(=O)Nc2ccccc2-c2ccccc2NC(=O)COc2ccc(C)cc2)cc1,21,0,-4,1,-3,12,.,.,
CCOc1ccccc1/C=N/NC(=O)c1nnn(-c2nonc2N)c1CN1CCCC1,2,0,-2,2,6,-8,.,.,
CN1CCN(c2ccc(NC(=O)c3cc(S(N)(=O)=O)ccc3N3CCOCC3)cc2)CC1,2,0,-4,-2,8,40*,5,8,
COc1ccc(Cl)cc1C(=O)Nc1nc(C)cc(C)n1,-1,2,0,-1,-7,12,.,.,
Cc1cccc2c1-c1sc(C(=O)NCCCN3CCCC(C)C3)cc1CO2 (configuration not stated),85*,-1,-8,44,67*,23,.,.,Casp3 UBC13 ctr=4;UBC13 conf=97*;Granule exo CP1=-2
O=C(CN(c1ccc(Br)cc1)S(=O)(=O)c1ccc(Cl)c([N+](=O)[O-])c1)NCCc1ccccc1,-2,0,-5,6,-5,-10,.,.,
SMILES,Exocytosis inh,iPSC survival up,MIN6 prolif,MPTP block,UBC13 inh,Apaf1 inhib,Apaf-1 inh conf2,Rh110 interf inh,others
CCOc1ccc(NC(=O)CN(C)C(=O)c2ccc(COc3ccccc3)cc2)cc1OCC,1,0,-1,2,10,48*,40*,4,Fluor interf inh=>100
Cc1ccc(CCN2CC(C(=O)NCCN3CCCCCC3)CC2=O)cc1 (configuration not stated),-2,2,-1,-1,25,23,.,.,
CCC[C@@H](CN1CCC[C@H]1CN1C(N)=NC[C@H]1CC(C)C)N1C[C@@H]([C@H](C)CC)N(CCc2ccc(Cl)c(Cl)c2)C1=N,4,2,-4,4,82*,64*,14,5,Casp3 UBC13 ctr=-4;UBC13 conf=80*
C#CCOCCOCCOCCNc1nc(N2CCN(C(=O)C([C@@H](C)O)n3cc([C@@H](N)CCCCN)nn3)CC2)nc(N2CCN(C(=O)[C@H](CCCN=C(N)N)n3cc(C(N)[C@@H](C)CC)nn3)CC2)n1 (some centres not stated),5,6,3,-2,101*,46*,-3,-3,Casp3 UBC13 ctr=7;UBC13 conf=111*
O=C(Nc1cc(Cl)ccc1Cl)N1CCCC1,0,-2,-4,0,-1,1,.,.,
CC1=NN(c2ccc(C)cc2C)C(=O)C1C(c1ccccc1O)C1C(=O)N(c2ccc(C)cc2C)N=C1C (configuration not stated),-2,0,-3,0,-18,97*,23,-2,
N#CCCn1[nH]c(-c2ccccc2)cc1=O,-1,-1,0,1,-6,72*,15,4,
CC(C)C[C@@H](C(=O)NC1CCN(Cc2ccccc2)CC1)N1C(=O)N2CCc3c([nH]c4ccccc34)[C@@]2(C)C1=O,26,-2,-6,8,35,45*,17,-1,
CN1CCN(Cc2nc3ccccc3c(=O)n2Cc2nc(-c3ccc([N+](=O)[O-])cc3)cs2)CC1,75*,-3,0,-3,79*,20,.,.,Casp3 UBC13 ctr=2;UBC13 conf=57*;Granule exo CP1=97*
Nc1ccc(Br)c2cccnc12,7,0,-5,0,-41,85*,46*,-1,Fluor interf inh=>100
